Results as given in ChEMBL document CHEMBL1268917, “Synthesis and biological evaluation of radio-iodinated benzimidazoles as SPECT imaging agents for NR2B subtype of NMDA receptor” (Bioorg Med Chem, 2010).

Assays:
Format in all cases: ADME, organism-based
Brain [1] = assay: Biodistribution in ddY mouse brain assessed per gram of tissue at 14.8 kBq, iv after 30 mins; settings: in vivo, 0.5 h
In short: (§1)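 Killed at set times after injection; organs and blood removed, weighed, gamma counted. Data as % injected dose per gram tissue, mean SD, n = 5–6.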

Intestine [2] = assay: Biodistribution in ddY mouse intestine assessed per gram of tissue at 14.8 kBq, iv after 180 mins; settings: in vivo, 3 h; in short: as §1
Spleen [3] = assay: Biodistribution in ddY mouse spleen assessed per gram of tissue at 14.8 kBq, iv after 60 mins; settings: in vivo, 1 h
In short: (§2)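 Radioiodinated tracer (14.8 kBq) injected via tail vein into male ddY mice (6 weeks, 30–35 g). Organs removed at set times after injection, weighed and gamma-counted; uptake expressed as % injected dose per gram tissue, mean ± SD, n = 5–6.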

Spleen [4] = assay: Biodistribution in ddY mouse spleen assessed per gram of tissue at 14.8 kBq, iv after 0.5 mins; settings: in vivo; in short: as §2
Lung [5] = assay: Biodistribution in ddY mouse lung assessed per gram of tissue at 14.8 kBq, iv after 0.5 mins; settings: in vivo; in short: as §2
Blood [6] = assay: Biodistribution in ddY mouse blood assessed per gram of tissue at 14.8 kBq, iv after 360 mins; settings: in vivo, 6 h; in short: as §1
Pancreas [7] = assay: Biodistribution in ddY mouse pancreas assessed per gram of tissue at 14.8 kBq, iv after 5 mins; settings: in vivo; in short: as §2
Brain [8] = assay: Biodistribution in ddY mouse brain assessed per gram of tissue at 14.8 kBq, iv after 60 mins; settings: in vivo, 1 h; in short: as §1
Pancreas [9] = assay: Biodistribution in ddY mouse pancreas assessed per gram of tissue at 14.8 kBq, iv after 180 mins; settings: in vivo, 3 h; in short: as §2
Heart [10] = assay: Biodistribution in ddY mouse heart assessed per gram of tissue at 14.8 kBq, iv after 30 mins; settings: in vivo, 0.5 h; in short: as §1
Intestine [11] = assay: Biodistribution in ddY mouse intestine assessed per gram of tissue at 14.8 kBq, iv after 360 mins; settings: in vivo, 6 h; in short: as §1
Pancreas [12] = assay: Biodistribution in ddY mouse pancreas assessed per gram of tissue at 14.8 kBq, iv after 0.5 mins; settings: in vivo; in short: as §2
Stomach [13] = assay: Biodistribution in ddY mouse stomach assessed per gram of tissue at 14.8 kBq, iv after 30 mins; settings: in vivo, 0.5 h; in short: as §2
Stomach [14] = assay: Biodistribution in ddY mouse stomach assessed per gram of tissue at 14.8 kBq, iv after 0.5 mins; settings: in vivo; in short: as §2
Intestine [15] = assay: Biodistribution in ddY mouse intestine assessed per gram of tissue at 14.8 kBq, iv after 30 mins; settings: in vivo, 0.5 h; in short: as §1
Brain [16] = assay: Biodistribution in ddY mouse brain assessed per gram of tissue at 14.8 kBq, iv after 0.5 mins; settings: in vivo; in short: as §1
Liver [17] = assay: Biodistribution in ddY mouse liver assessed per gram of tissue at 14.8 kBq, iv after 5 mins; settings: in vivo; in short: as §1
Lung [18] = assay: Biodistribution in ddY mouse lung assessed per gram of tissue at 14.8 kBq, iv after 60 mins; settings: in vivo, 1 h; in short: as §2
Kidney = assay: Biodistribution in ddY mouse kidney assessed per gram of tissue at 14.8 kBq, iv after 30 mins; settings: in vivo, 0.5 h; in short: as §1
Heart [19] = assay: Biodistribution in ddY mouse heart assessed per gram of tissue at 14.8 kBq, iv after 0.5 mins; settings: in vivo; in short: as §1
Lung [20] = assay: Biodistribution in ddY mouse lung assessed per gram of tissue at 14.8 kBq, iv after 5 mins; settings: in vivo; in short: as §2
Heart [21] = assay: Biodistribution in ddY mouse heart assessed per gram of tissue at 14.8 kBq, iv after 180 mins; settings: in vivo, 3 h; in short: as §1
Liver [22] = assay: Biodistribution in ddY mouse liver assessed per gram of tissue at 14.8 kBq, iv after 30 mins; settings: in vivo, 0.5 h; in short: as §1
Intestine [23] = assay: Biodistribution in ddY mouse intestine assessed per gram of tissue at 14.8 kBq, iv after 5 mins; settings: in vivo; in short: as §1
Pancreas [24] = assay: Biodistribution in ddY mouse pancreas assessed per gram of tissue at 14.8 kBq, iv after 360 mins; settings: in vivo, 6 h; in short: as §2
Liver [25] = assay: Biodistribution in ddY mouse liver assessed per gram of tissue at 14.8 kBq, iv after 60 mins; settings: in vivo, 1 h; in short: as §2
Spleen [26] = assay: Biodistribution in ddY mouse spleen assessed per gram of tissue at 14.8 kBq, iv after 5 mins; settings: in vivo; in short: as §2
Brain [27] = assay: Biodistribution in ddY mouse brain assessed per gram of tissue at 14.8 kBq, iv after 180 mins; settings: in vivo, 3 h; in short: as §1
Pancreas [28] = assay: Biodistribution in ddY mouse pancreas assessed per gram of tissue at 14.8 kBq, iv after 30 mins; settings: in vivo, 0.5 h; in short: as §2
Blood [29] = assay: Biodistribution in ddY mouse blood assessed per gram of tissue at 14.8 kBq, iv after 60 mins; settings: in vivo, 1 h; in short: as §1

Structure (SMILES): CS(=O)(=O)Nc1ccc2nc(CN3CCC(Cc4ccc([125I])cc4)CC3)[nH]c2c1
- Drug uptake (Brain [1]): 0.5 % ID/g
- Drug uptake (Intestine [2]): 7.82 % ID/g
- Drug uptake (Spleen [3]): 2.78 % ID/g
- Drug uptake (Spleen [4]): 0.9 % ID/g
- Drug uptake (Lung [5]): 3.82 % ID/g
- Drug uptake (Blood [6]): 0.36 % ID/g
- Drug uptake (Pancreas [7]): 3.09 % ID/g
- Drug uptake (Brain [8]): 0.52 % ID/g
- Drug uptake (Pancreas [9]): 5.39 % ID/g
- Drug uptake (Heart [10]): 4.29 % ID/g
- Drug uptake (Intestine [11]): 6.49 % ID/g
- Drug uptake (Pancreas [12]): 0.92 % ID/g
- Drug uptake (Stomach [13]): 2.24 % ID/g
- Drug uptake (Stomach [14]): 0.42 % ID/g
- Drug uptake (Intestine [15]): 3.07 % ID/g
- Drug uptake (Brain [16]): 0.32 % ID/g
- Drug uptake (Liver [17]): 19.35 % ID/g
- Drug uptake (Lung [18]): 1.7 % ID/g
- Drug uptake (Kidney): 8.79 % ID/g
- Drug uptake (Heart [19]): 9.07 % ID/g
- Drug uptake (Lung [20]): 3.52 % ID/g
- Drug uptake (Heart [21]): 6.93 % ID/g
- Drug uptake (Liver [22]): 16.67 % ID/g
- Drug uptake (Intestine [23]): 1.58 % ID/g
- Drug uptake (Pancreas [24]): 3.72 % ID/g
- Drug uptake (Liver [25]): 13.74 % ID/g
- Drug uptake (Spleen [26]): 3.19 % ID/g
- Drug uptake (Brain [27]): 0.67 % ID/g
- Drug uptake (Pancreas [28]): 3.71 % ID/g
- Drug uptake (Blood [29]): 0.54 % ID/g
